What is called IC50 is the concentration that inhibits the measured activity by half. As usually defined, the Ki is a dissociation constant, usually derived from enzyme kinetics or from competition with a known ligand. A word on the logD: it is lipophilicity at a set pH, counting ionised and neutral species. A lower logD goes with lower lipophilicity.

In brackets after ≈: the same amount, converted by molar mass. Some results are limits rather than exact numbers.

One series deals with Histone-lysine N-methyltransferase EZH2 (Homo sapiens, UniProt Q15910). The experiment in a line: Inhibition of EZH2 in human KARPAS422 cells assessed as reduction in H3K27me3 level after 72 hrs by ELISA.
Sequence of Histone-lysine N-methyltransferase EZH2 (Homo sapiens, UniProt Q15910) (Q15910 whole entry): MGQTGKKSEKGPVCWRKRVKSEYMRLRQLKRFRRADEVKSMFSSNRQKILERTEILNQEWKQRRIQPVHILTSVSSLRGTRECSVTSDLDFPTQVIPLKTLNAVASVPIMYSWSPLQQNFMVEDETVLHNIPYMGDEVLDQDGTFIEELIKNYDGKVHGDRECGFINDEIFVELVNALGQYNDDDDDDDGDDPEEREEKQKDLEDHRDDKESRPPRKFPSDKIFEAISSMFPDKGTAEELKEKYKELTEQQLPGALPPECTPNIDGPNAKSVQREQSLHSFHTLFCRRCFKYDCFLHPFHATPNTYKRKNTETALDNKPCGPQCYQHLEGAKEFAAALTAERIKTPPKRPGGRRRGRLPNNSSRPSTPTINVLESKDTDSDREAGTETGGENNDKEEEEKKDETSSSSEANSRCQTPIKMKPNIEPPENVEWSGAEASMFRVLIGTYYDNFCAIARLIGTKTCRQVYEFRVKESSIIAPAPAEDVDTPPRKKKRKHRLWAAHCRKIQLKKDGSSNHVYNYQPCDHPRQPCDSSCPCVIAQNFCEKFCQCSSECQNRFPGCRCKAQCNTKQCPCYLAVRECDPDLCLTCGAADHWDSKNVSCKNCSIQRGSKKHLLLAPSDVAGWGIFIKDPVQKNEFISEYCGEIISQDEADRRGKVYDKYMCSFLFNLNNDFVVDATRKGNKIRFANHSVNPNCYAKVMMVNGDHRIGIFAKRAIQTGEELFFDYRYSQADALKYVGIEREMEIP
Conditions: not given
With `Cc1cc(C)c(CN2CCc3c(Cl)cc(-c4c(C)noc4C)c(Cl)c3C2=O)c(=O)[nH]1`, the IC50 turned out to be 17 nM.

Consider `Cc1cc(C)c(CN2CCc3c(Cl)cc([C@H](C)CO)c(Cl)c3C2=O)c(=O)[nH]1`, for which the IC50 was 129 nM.

As to `COc1cc(C)[nH]c(=O)c1CN1CCc2c(Cl)cc(C(OC)C3CCOC3)c(Cl)c2C1=O` (single isomer, unassigned; (+)), the IC50 came out at 4 nM.

As to `COC(c1cc(Cl)c2c(c1Cl)C(=O)N(Cc1c(C)cc(C)[nH]c1=O)CC2)C1CCOCC1` (single isomer, unassigned; (+)), the IC50 was found to be 9 nM.

`CCC(O)c1cc(Cl)c2c(c1Cl)C(=O)N(Cc1c(C)cc(C)[nH]c1=O)CC2` (single isomer, unassigned; (+)): the IC50 amounted to 1050 nM.

Take `COC(c1cc(Cl)c2c(c1Cl)C(=O)N(Cc1c(C)cc(C)[nH]c1=O)CC2)C1CCN(C)CC1` (single isomer, unassigned; (+)): the 50% inhibitory concentration (IC50) came out at 9 nM.

In the next series the target is Histone-lysine N-methyltransferase EZH2 (Homo sapiens, UniProt Q15910, Y641N). As to the kind of experiment: Inhibition of EZH2 Y641N mutant (unknown origin) using oligonucleosomes as substrate after 60 mins in presence of [3H]SAM by scintillation counting analysis.
Sequence of Histone-lysine N-methyltransferase EZH2 (Homo sapiens, UniProt Q15910, Y641N) (Q15910 whole entry Y641N): as the sequence (Q15910 whole entry) above, with Y641N counted along it
Conditions: not given
With `Cc1cc(C)c(CN2CCc3c(Cl)cc(-c4c(C)noc4C)c(Cl)c3C2=O)c(=O)[nH]1`, the Ki is 1.15 nM.

`Cc1cc(C)c(CN2CCc3c(Cl)cc([C@H](C)CO)c(Cl)c3C2=O)c(=O)[nH]1`: the Ki is 17 nM.

`COc1cc(C)[nH]c(=O)c1CN1CCc2c(Cl)cc(C(OC)C3CCOC3)c(Cl)c2C1=O` (single isomer, unassigned; (+)): the Ki was below 0.1 nM.

Turning to `COC(c1cc(Cl)c2c(c1Cl)C(=O)N(Cc1c(C)cc(C)[nH]c1=O)CC2)C1CCOCC1` (single isomer, unassigned; (+)), the Ki was 0.1 nM.

Turning to `CCC(O)c1cc(Cl)c2c(c1Cl)C(=O)N(Cc1c(C)cc(C)[nH]c1=O)CC2` (single isomer, unassigned; (+)), the Ki amounted to 130 nM.

`COC(c1cc(Cl)c2c(c1Cl)C(=O)N(Cc1c(C)cc(C)[nH]c1=O)CC2)C1CCN(C)CC1` (single isomer, unassigned; (+)): the Ki is below 0.1 nM.

A further series has as its system KARPAS-422. The experiment in a line: Antiproliferative activity against human KARPAS422 cells after 72 hrs by resazurin assay. Format: functional, cell-based. The conditions noted are these: Homo sapiens, KARPAS-422, 72 h. (Alamar Blue is a resazurin reagent that responds to reducing activity.)
In turn, `Cc1cc(C)c(CN2CCc3c(Cl)cc(-c4c(C)noc4C)c(Cl)c3C2=O)c(=O)[nH]1` showed an IC50 of 23 nM.

`Cc1cc(C)c(CN2CCc3c(Cl)cc([C@H](C)CO)c(Cl)c3C2=O)c(=O)[nH]1` gave an IC50 of 186 nM.

The series is the same for the next values; noted with them: karpas-422.
`COc1cc(C)[nH]c(=O)c1CN1CCc2c(Cl)cc(C(OC)C3CCOC3)c(Cl)c2C1=O` (single isomer, unassigned; (+)) gave an IC50 of 9 nM.

`COC(c1cc(Cl)c2c(c1Cl)C(=O)N(Cc1c(C)cc(C)[nH]c1=O)CC2)C1CCOCC1` (single isomer, unassigned; (+)) came in with an IC50 of 19 nM.

The molecule `CCC(O)c1cc(Cl)c2c(c1Cl)C(=O)N(Cc1c(C)cc(C)[nH]c1=O)CC2` (single isomer, unassigned; (+)) returned an IC50 of 714 nM.

The molecule `COC(c1cc(Cl)c2c(c1Cl)C(=O)N(Cc1c(C)cc(C)[nH]c1=O)CC2)C1CCN(C)CC1` (single isomer, unassigned; (+)) yielded an IC50 of 11 nM.

Test system in a further series: not listed separately
As to the kind of experiment: (§1) Intrinsic clearance in human liver microsomes assessed per mg protein at 1 uM preincubated for 10 mins followed by NADPH addition measured after 45 mins by LC-MS/MS analysis. Format: ADME, microsome. Conditions: liver microsomes, read-out: CLH. In short, it runs like this:
(§2)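 Test compound (1 μM) with pooled liver microsomes (0.8 mg/mL protein) in 100 mM potassium phosphate pH 7.4, 10 min preincubation, started with 2 mM NADPH, 45 min at 37 °C, in triplicate. Samples quenched with cold methanol containing buspirone internal standard, analysed by LC−MS/MS. CLint derived from t1/2 of parent loss (log-linear slope).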
A general note: Liver microsomes are a subcellular fraction often used to study metabolism.
Consider `Cc1cc(C)c(CN2CCc3c(Cl)cc(-c4c(C)noc4C)c(Cl)c3C2=O)c(=O)[nH]1`, for which the microsomal CLint at 1 µM was in the range of 107 to 169 µL/min/mg.

Take `Cc1cc(C)c(CN2CCc3c(Cl)cc([C@H](C)CO)c(Cl)c3C2=O)c(=O)[nH]1`: the microsomal CLint at 1 µM was 15.8 µL/min/mg.

The test system of the next series is Liver. Described as §1. The format is ADME, microsome. Conditions: microsomes, 0.75 h, 1 µM. A digest of the protocol:
as §2
On to `COc1cc(C)[nH]c(=O)c1CN1CCc2c(Cl)cc(C(OC)C3CCOC3)c(Cl)c2C1=O` (single isomer, unassigned; (+)), for which the microsomal CLint worked out at 60 µL/min/mg.

`COC(c1cc(Cl)c2c(c1Cl)C(=O)N(Cc1c(C)cc(C)[nH]c1=O)CC2)C1CCOCC1` (single isomer, unassigned; (+)) came in with a microsomal CLint of 129 µL/min/mg.

Molecule `CCC(O)c1cc(Cl)c2c(c1Cl)C(=O)N(Cc1c(C)cc(C)[nH]c1=O)CC2` (single isomer, unassigned; (+)) gave a microsomal CLint of 18 µL/min/mg.

On to `COC(c1cc(Cl)c2c(c1Cl)C(=O)N(Cc1c(C)cc(C)[nH]c1=O)CC2)C1CCN(C)CC1` (single isomer, unassigned; (+)), for which the microsomal CLint was below 10.2 µL/min/mg.

Test system in another series: not listed separately
The experiment in a line: Clearance in human hepatocytes assessed per million cells. The format is ADME, cell-based, Hepatocyte. Conditions: read-out: CLH.
Consider `Cc1cc(C)c(CN2CCc3c(Cl)cc(-c4c(C)noc4C)c(Cl)c3C2=O)c(=O)[nH]1`, for which the hepatocyte CLint is 75 µL/min/1e6 cells.

Test system in the next series: not listed separately
As to the kind of experiment: Kinetic solubility of the compound. The format is physicochemical.
Conditions: not given
`CCC(O)c1cc(Cl)c2c(c1Cl)C(=O)N(Cc1c(C)cc(C)[nH]c1=O)CC2` (single isomer, unassigned; (+)) came in with a Kinetic_solubility of 59 µM.

The series is the same for the next values; noted with them: read-out: Kinetic_solubility.
Take `Cc1cc(C)c(CN2CCc3c(Cl)cc(-c4c(C)noc4C)c(Cl)c3C2=O)c(=O)[nH]1`: the solubility kinetic was in the range of 93 to 95 µM (≈ 41.5 to 42.4 µg/mL).

As to `Cc1cc(C)c(CN2CCc3c(Cl)cc([C@H](C)CO)c(Cl)c3C2=O)c(=O)[nH]1`, the solubility kinetic worked out at 131 µM (≈ 53.6 µg/mL).

Take `COc1cc(C)[nH]c(=O)c1CN1CCc2c(Cl)cc(C(OC)C3CCOC3)c(Cl)c2C1=O` (single isomer, unassigned; (+)): the solubility kinetic was 433 µM (≈ 208 µg/mL).

With `COC(c1cc(Cl)c2c(c1Cl)C(=O)N(Cc1c(C)cc(C)[nH]c1=O)CC2)C1CCOCC1` (single isomer, unassigned; (+)), the solubility kinetic is 57.5 µM (≈ 27.6 µg/mL).

On to `COC(c1cc(Cl)c2c(c1Cl)C(=O)N(Cc1c(C)cc(C)[nH]c1=O)CC2)C1CCN(C)CC1` (single isomer, unassigned; (+)), for which the solubility kinetic was found to be 639 µM (≈ 315 µg/mL).

Test system in another series: not listed separately
The experiment in a line: Thermodynamic solubility in water at 25 degC using crystalline form. Conditions: read-out: Therm_solubility. Format: physicochemical.
Turning to `Cc1cc(C)c(CN2CCc3c(Cl)cc(-c4c(C)noc4C)c(Cl)c3C2=O)c(=O)[nH]1`, the solubility thermodynamic was found to be 2 µg/mL (≈ 4.48 µM).

With `Cc1cc(C)c(CN2CCc3c(Cl)cc([C@H](C)CO)c(Cl)c3C2=O)c(=O)[nH]1`, the solubility thermodynamic is 34 µg/mL (≈ 83.1 µM).

Test system in another series: not listed separately
As to the kind of experiment: Passive permeability in MDCK cells at 2 uM after 90 mins by LC-MS/MS analysis. Format: ADME, cell-based, Canis lupus familiaris. The conditions noted are these: dog, MDCK; read-out: permeability. A digest of the protocol:
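Low-efflux MDCK cells (MDCK-LE) on 96-well inserts, used on day 4. Monodirectional transport of 2 μM drug in transport buffer with 0.1% DMSO at 37 °C. Donor and receiver sampled at 0 and 90 min for LC−MS/MS. Donor pH 6.5 and 7.4, receiver pH 7.4.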
In the case of `Cc1cc(C)c(CN2CCc3c(Cl)cc(-c4c(C)noc4C)c(Cl)c3C2=O)c(=O)[nH]1`, the Papp at […], 2 µM is 15.7 ×10⁻⁶ cm/s.

Regarding `Cc1cc(C)c(CN2CCc3c(Cl)cc([C@H](C)CO)c(Cl)c3C2=O)c(=O)[nH]1`, the Papp at […], 2 µM worked out at 12.4 ×10⁻⁶ cm/s.

Turning to `COc1cc(C)[nH]c(=O)c1CN1CCc2c(Cl)cc(C(OC)C3CCOC3)c(Cl)c2C1=O` (single isomer, unassigned; (+)), the Papp at […], 2 µM worked out at 7.2 ×10⁻⁶ cm/s.

Turning to `COC(c1cc(Cl)c2c(c1Cl)C(=O)N(Cc1c(C)cc(C)[nH]c1=O)CC2)C1CCOCC1` (single isomer, unassigned; (+)), the Papp at […], 2 µM came to 13.3 ×10⁻⁶ cm/s.

Consider `CCC(O)c1cc(Cl)c2c(c1Cl)C(=O)N(Cc1c(C)cc(C)[nH]c1=O)CC2` (single isomer, unassigned; (+)), for which the Papp at […], 2 µM was 15 ×10⁻⁶ cm/s.

`COC(c1cc(Cl)c2c(c1Cl)C(=O)N(Cc1c(C)cc(C)[nH]c1=O)CC2)C1CCN(C)CC1` (single isomer, unassigned; (+)): the Papp at […], 2 µM is 2.7 ×10⁻⁶ cm/s.

Test system in a further series: not listed separately
The experiment in a line: Lipophilicity, log D of the compound at pH 7.4. Conditions: buffer, pH 7.4, logD.
`Cc1cc(C)c(CN2CCc3c(Cl)cc([C@H](C)CO)c(Cl)c3C2=O)c(=O)[nH]1` displayed a logD of 2.6.

`COc1cc(C)[nH]c(=O)c1CN1CCc2c(Cl)cc(C(OC)C3CCOC3)c(Cl)c2C1=O` (single isomer, unassigned; (+)) returned a logD of 2.5.

Consider `COC(c1cc(Cl)c2c(c1Cl)C(=O)N(Cc1c(C)cc(C)[nH]c1=O)CC2)C1CCOCC1` (single isomer, unassigned; (+)), for which the logD came out at 3.4.

With `CCC(O)c1cc(Cl)c2c(c1Cl)C(=O)N(Cc1c(C)cc(C)[nH]c1=O)CC2` (single isomer, unassigned; (+)), the logD was determined as 3.1.

Molecule `COC(c1cc(Cl)c2c(c1Cl)C(=O)N(Cc1c(C)cc(C)[nH]c1=O)CC2)C1CCN(C)CC1` (single isomer, unassigned; (+)) had a logD of 1.4.

The record behind these values is ChEMBL document CHEMBL4024771, “Optimization of Orally Bioavailable Enhancer of Zeste Homolog 2 (EZH2) Inhibitors Using Ligand and Property-Based Design Strategies: Identification of Development Candidate …” (J Med Chem, 2018).
